Results reported in ChEMBL document CHEMBL4177755, “Combating Drug-Resistant Fungi with Novel Imperfectly Amphipathic Palindromic Peptides” (J Med Chem, 2018).

Tests used:
[1] = tested on: Candida albicans; experiment: Antifungal activity against Candida albicans SP3902 after 48 hrs by broth microdilution method; type: functional; conditions: SP3902, 48 h
Method in brief: (§1)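 Modified CLSI M27-A2 broth microdilution. Yeast at (0.5−1) × 10^3 CFU/mL in MOPS-buffered RPMI 1640 was mixed 1:1 with peptide serially diluted in 0.2% BSA and incubated 48 h at 28 °C. Absorbance was read at 492 nm; MIC is the lowest concentration inhibiting 95% of growth. Triplicate, three biological replicates.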

[2] = tested on: Candida albicans; experiment: Antifungal activity against Candida albicans cgmcc 2.2086 in presence of ZnCl2 by broth dilution method; type: functional
[3] = tested on: Staphylococcus epidermidis; experiment: Bactericidal activity against Staphylococcus epidermidis ATCC 12228; type: functional; conditions: read-out: MBC99.9
Method in brief: (§2)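 Wells from the 24 h, 37 °C MHB microdilution plates (bacteria at a final (0.5−1) × 10^5 CFU/mL; peptide diluted in 0.2% BSA) were plated on agar and incubated overnight. MBC is the lowest concentration killing >99.9% of cells. Each test was reproduced at least 3 times.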

[4] = tested on: Candida albicans; experiment: Antifungal activity against Candida albicans cgmcc 2.2086 in presence of KCl by broth dilution method; type: functional
[5] = tested on: Escherichia coli; experiment: Antibacterial activity against Escherichia coli ATCC 25922 after 18 hrs in presence of FeCl3 by broth dilution method; type: functional; conditions: ATCC 25922, 18 h
[6] = tested on: Candida albicans; experiment: Fungicidal activity against Candida albicans SP3902 after 96 hrs; type: functional; conditions: SP3902, 96 h, read-out: MFC99.9
Method in brief: (§3)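 After the 48 h, 28 °C broth microdilution in MOPS-buffered RPMI 1640 (inoculum (0.5−1) × 10^3 CFU/mL), 50 μL from each well was plated on YM agar for a further 48 h at 28 °C. MFC is the lowest concentration killing at least 99.9% of cells. Triplicate, three biological replicates.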

[7] = tested on: Staphylococcus aureus; experiment: Antibacterial activity against Staphylococcus aureus ATCC 29213 after 24 hrs; type: functional; conditions: ATCC 29213, 24 h
Method in brief: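 Modified NCCLS broth microdilution. Mid-log bacteria at (0.5−1) × 10^5 CFU/mL in MHB were mixed 1:1 with peptide serially diluted in 0.2% BSA and incubated 24 h at 37 °C. Absorbance was read at 492 nm; MIC is the lowest concentration inhibiting 95% of growth. At least 3 repeats.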

[8] = tested on: Candida albicans; experiment: Antifungal activity against Candida albicans cgmcc 2.2086 in presence of FeCl3 by broth dilution method; type: functional
[9] = tested on: Candida albicans; experiment: Antifungal activity against Candida albicans cgmcc 2.2086 in presence of NH4Cl by broth dilution method; type: functional
[10] = tested on: Candida parapsilosis; experiment: Antifungal activity against Candida parapsilosis cgmcc 2.3989 after 48 hrs by broth microdilution method; type: functional; conditions: Lodderomyces parapsilosis, cgmcc 2.3989, 48 h
Method in brief: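 Modified CLSI M27-A2 broth microdilution. Yeast were suspended in MOPS-buffered RPMI 1640 at a final (0.5−1) × 10^3 CFU/mL and mixed 1:1 with peptide serially diluted in 0.2% BSA. Plates were incubated 48 h at 28 °C and read at A492. MIC is the lowest concentration giving 95% inhibition. Run in triplicate with three biological replicates.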

[11] = tested on: Staphylococcus aureus; experiment: Bactericidal activity against Staphylococcus aureus ATCC 29213; type: functional; conditions: read-out: MBC99.9; method in brief: as §2
[12] = Cytotoxicity against HEK293T cells assessed as cell viability at 2 to 64 uM after 24 hrs by MTT assay relative to control; type: cell-based, HEK-293T; conditions: human, read-out: Activity
Method in brief: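 MTT viability assay. RAW264.7 or HEK293T cells at (1.0−2.0) × 10^5 per well were exposed to a peptide concentration series for 24 h at 37 °C in 5% CO2. MTT was then added at 0.5 mg/mL final for 4 h; formazan was dissolved in DMSO and read at 570 nm. Results average three independent trials.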

[13] = tested on: Candida albicans; experiment: Antifungal activity against Candida albicans cgmcc 2.2086 in presence of NaCl by broth dilution method; type: functional
[14] = tested on: Candida albicans; experiment: Antifungal activity against fluconazole-resistant Candida albicans 56214 after 48 hrs by broth microdilution method; type: functional; conditions: Candida albicans, 56214, 48 h; method in brief: as §1
[15] = tested on: Escherichia coli; experiment: Bactericidal activity against Escherichia coli 1005; type: functional; conditions: read-out: MBC99.9; method in brief: as §2
[16] = tested on: Candida albicans; experiment: Fungicidal activity against fluconazole-resistant Candida albicans 17546 after 96 hrs; type: functional; conditions: Candida albicans, 17546, 96 h; read-out: MFC99.9; method in brief: as §3
[17] = tested on: Salmonella typhimurium; experiment: Antibacterial activity against Salmonella typhimurium ATCC 14028 after 24 hrs; type: functional, Salmonella enterica subsp. enterica serovar Typhimurium; conditions: Salmonella enterica, ATCC 14028, 24 h
Method in brief: (§4)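 Broth microdilution. Mid-log bacteria in MHB at a final (0.5−1) × 10^5 CFU/mL were mixed with equal volumes of peptide serially diluted in 0.2% BSA. Plates were incubated 24 h at 37 °C and read at A492. MIC is the lowest concentration inhibiting 95% of growth. Each test was repeated at least 3 times.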

[18] = tested on: Candida parapsilosis; experiment: Fungicidal activity against Candida parapsilosis cgmcc 2.3989 after 96 hrs; type: functional; conditions: Lodderomyces parapsilosis, cgmcc 2.3989, 96 h; read-out: MFC99.9
Method in brief: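 Wells from the 48 h, 28 °C RPMI 1640/MOPS microdilution plates were plated on YM agar and incubated a further 48 h at 28 °C. MFC is the lowest concentration killing at least 99.9% of cells. Run in triplicate with three biological replicates.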

[19] = tested on: Escherichia coli; experiment: Antibacterial activity against Escherichia coli ATCC 25922 after 18 hrs in presence of CaCl2 by broth dilution method; type: functional; conditions: ATCC 25922, 18 h
[20] = tested on: Escherichia coli; experiment: Antibacterial activity against Escherichia coli 1005 after 24 hrs; type: functional; conditions: Escherichia coli, 1005, 24 h; method in brief: as §4
[21] = tested on: Escherichia coli; experiment: Antibacterial activity against Escherichia coli ATCC 25922 after 18 hrs in presence of NaCl by broth dilution method; type: functional; conditions: ATCC 25922, 18 h
[22] = tested on: Candida albicans; experiment: Fungicidal activity against Candida albicans 58288 after 96 hrs; type: functional; conditions: Candida albicans, 58288, 96 h; read-out: MFC99.9; method in brief: as §3
[23] = tested on: Erythrocyte; experiment: Hemolytic activity in human RBC after 1 hr; type: ADME, cell-based
Method in brief: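 Fresh human erythrocytes, diluted 10-fold in PBS pH 7.4, were mixed with equal volumes of peptide and held 1 h at 37 °C. After centrifugation at 1000g, supernatant hemoglobin was read at 576 nm. PBS set 0% and 0.1% Triton X-100 set 100% lysis. MHC is the concentration causing 10% hemolysis. At least three experiments were run, each in technical triplicate.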

[24] = tested on: Candida albicans; experiment: Antifungal activity against Candida albicans cgmcc 2.2086 in presence of CaCl2 by broth dilution method; type: functional
[25] = tested on: Candida albicans; experiment: Antifungal activity against Candida albicans 14936 after 48 hrs by broth microdilution method; type: functional; conditions: Candida albicans, 14936, 48 h; method in brief: as §1
[26] = Bactericidal activity against Salmonella pullorum ATCC 7913; type: functional, Salmonella enterica subsp. enterica serovar Pullorum; conditions: Salmonella enterica, read-out: MBC99.9; method in brief: as §2
[27] = tested on: Candida albicans; experiment: Fungicidal activity against Candida albicans SP3903 after 96 hrs; type: functional; conditions: SP3903, 96 h, read-out: MFC99.9; method in brief: as §3
[28] = tested on: Candida albicans; experiment: Fungicidal activity against Candida albicans SP3876 after 96 hrs; type: functional; conditions: SP3876, 96 h, read-out: MFC99.9; method in brief: as §3
[29] = tested on: Escherichia coli; experiment: Bactericidal activity against Escherichia coli ATCC 25922; type: functional; conditions: read-out: MBC99.9; method in brief: as §2
[30] = tested on: Candida albicans; experiment: Fungicidal activity against fluconazole-resistant Candida albicans 56214 after 96 hrs; type: functional; conditions: Candida albicans, 56214, 96 h; read-out: MFC99.9; method in brief: as §3
[31] = tested on: Salmonella typhimurium; experiment: Bactericidal activity against Salmonella typhimurium ATCC 14028; type: functional, Salmonella enterica subsp. enterica serovar Typhimurium; conditions: Salmonella enterica, read-out: MBC99.9; method in brief: as §2

Substance | MIC95 [1] [µM] | MIC [2] [µM] | MBC [3] [µM] | MIC [4] [µM] | MIC [5] [µM] | MFC [6] [µM] | MIC95 [7] [µM] | MIC [8] [µM] | MIC [9] [µM] | MIC95 [10] [µM] | MBC [11] [µM] | viability at 24 h, up to 64 µM [12] [%] | MIC [13] [µM] | MIC95 [14] [µM] | MBC [15] [µM] | MFC [16] [µM] | MIC95 [17] [µM] | MFC [18] [µM] | MIC [19] [µM] | MIC95 [20] [µM] | also measured
H-RIRIIIRIR-NH2 | 2 | 4 | 8 | 4 | 8 | 2 | 4 | 4 | 4 | 8 | 8 | 70 to 80 | 16 | 2 | 8 | 2 | 4 | 16 | 16 | 4 | MIC [21]: 8 µM; MFC [22]: 4 µM; HC10 [23]: > 128 µM; MIC [24]: 32 µM; MIC95 [25]: 2 µM; MBC [26]: 16 µM; MFC [27]: 8 µM; MFC [28]: 1 µM; MBC [29]: 8 µM; MFC [30]: 4 µM; MBC [31]: 8 µM
H-RLLRRLRRLLR-NH2 | 4 | 8 | 4 | 16 | 16 | 8 | 4 | 8 | 4 | 8 | 16 | 70 to 80 | 16 | 8 | 4 | 16 | 8 | 16 | 8 | 4 | MIC [21]: 4 µM; MFC [22]: 16 µM; HC10 [23]: > 128 µM; MIC [24]: 8 µM; MIC95 [25]: 8 µM; MBC [26]: 32 µM; MFC [27]: 4 µM; MFC [28]: 8 µM; MBC [29]: 16 µM; MFC [30]: 16 µM; MBC [31]: 16 µM
H-RLRLLLRLR-NH2 | 4 | 8 | 8 | 16 | 4 | 8 | 8 | 8 | 8 | > 64 | 8 | 70 to 80 | 32 | 8 | 8 | 16 | 4 | > 64 | 8 | 4 | MIC [21]: 4 µM; MFC [22]: 16 µM; HC10 [23]: > 128 µM; MIC [24]: 64 µM; MIC95 [25]: 4 µM; MBC [26]: 8 µM; MFC [27]: 8 µM; MFC [28]: 4 µM; MBC [29]: 8 µM; MFC [30]: 16 µM; MBC [31]: 8 µM
H-RRFRFFFRFRR-NH2 | 4 | 4 | 4 | 16 | 4 | 4 | 4 | 4 | 4 | 16 | 8 | 70 to 80 | 16 | 4 | 4 | 2 | 4 | 32 | 4 | 4 | MIC [21]: 4 µM; MFC [22]: 8 µM; HC10 [23]: > 128 µM; MIC [24]: 16 µM; MIC95 [25]: 4 µM; MBC [26]: 4 µM; MFC [27]: 2 µM; MFC [28]: 4 µM; MBC [29]: 4 µM; MFC [30]: 8 µM; MBC [31]: 8 µM
H-RRIRIIIRIRR-NH2 | 2 | 2 | 4 | 2 | 4 | 2 | 4 | 2 | 2 | 4 | 8 | > 85 | 4 | 1 | 4 | 2 | 4 | 8 | 8 | 4 | MIC [21]: 4 µM; MFC [22]: 2 µM; HC10 [23]: > 128 µM; MIC [24]: 4 µM; MIC95 [25]: 2 µM; MBC [26]: 4 µM; MFC [27]: 1 µM; MFC [28]: 1 µM; MBC [29]: 4 µM; MFC [30]: 2 µM; MBC [31]: 4 µM
